The source made the active and inactive calls.
Tests used:
Type in all cases: functional, organism-based
Saccharomyces cerevisiae = assay: Antifungal activity against Saccharomyces cerevisiae at 1 mM by almar blue dye reduction assay
Method in brief: (§1)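 Single-point primary screen at 1 mM using Alamar Blue dye reduction as the growth read-out.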

Staphylococcus aureus = assay: Antibacterial activity against Staphylococcus aureus at 1 mM by almar blue dye reduction assay; method in brief: as §1
Pseudomonas aeruginosa = assay: Antibacterial activity against Pseudomonas aeruginosa at 1 mM by almar blue dye reduction assay; method in brief: as §1
Escherichia coli = assay: Antibacterial activity against Escherichia coli at 1 mM by almar blue dye reduction assay; method in brief: as §1
Bacillus anthracis = assay: Antibacterial activity against Bacillus anthracis at 1mM by almar blue dye reduction assay
Cryptococcus neoformans = assay: Antifungal activity against Cryptococcus neoformans at 1 mM by almar blue dye reduction assay; method in brief: as §1
Candida albicans = assay: Antifungal activity against Candida albicans at 1 mM by almar blue dye reduction assay; method in brief: as §1
Bacillus cereus = assay: Antibacterial activity against Bacillus cereus at 1 mM by almar blue dye reduction assay; method in brief: as §1
Bacillus subtilis = assay: Antibacterial activity against Bacillus subtilis at 1 mM by almar blue dye reduction assay; method in brief: as §1

Measured: Activity

CCCNC(=O)NCC#Cc1cn([C@H](C)CC2CCC([C@@H](C)C(=O)N3CCCC3)O2)nn1 (single isomer, unassigned)
inactive: all assays above

CCN(CC)C(=O)[C@H](C)[C@H]1CC[C@@H](C[C@@H](C)n2cc(C#CCN3CCN(c4ccccc4)CC3)nn2)O1
inactive: all assays above

COCCNCC#Cc1cn([C@H](C)C[C@@H]2CC[C@H]([C@@H](C)C(=O)N3CCN(CC4CCCO4)CC3)O2)nn1 (stereo partly specified)
inactive: all assays above

CCCCCC#Cc1cn([C@H](C)C[C@@H]2CC[C@H]([C@@H](C)C(=O)NC(C)C)O2)nn1
inactive: all assays above

CCN(CC)C(=O)[C@H](C)[C@H]1CC[C@@H](C[C@@H](C)n2cc(C#CCC3CCCC3)nn2)O1
inactive: all assays above

C[C@H](C[C@@H]1CC[C@H]([C@@H](C)C(=O)N(C)Cc2ccccc2)O1)n1cc(C#Cc2ccc(Oc3ccccc3)cc2)nn1
inactive: all assays above

COCCNCC#Cc1cn([C@H](C)C[C@@H]2CC[C@H]([C@@H](C)C(=O)N3CCCC3)O2)nn1
inactive: all assays above

C[C@H](C[C@@H]1CC[C@H]([C@@H](C)C(=O)N(C)Cc2ccccc2)O1)n1cc(C#CCN(C)C)nn1
inactive: all assays above

C[C@H](C[C@@H]1CC[C@H]([C@@H](C)C(=O)N(C)Cc2ccccc2)O1)n1cc(C#CCN2CCC(c3ccccc3)CC2)nn1
inactive: all assays above

CC(C)NC(=O)[C@H](C)C1CCC(C[C@@H](C)n2cc(C#CCNC(=O)OCc3ccccc3)nn2)O1 (single isomer, unassigned)
inactive: all assays above

CCCCCC#Cc1cn([C@H](C)C[C@@H]2CC[C@H]([C@@H](C)C(=O)N3CCN(CC4CCCO4)CC3)O2)nn1 (stereo partly specified)
inactive: all assays above

CC(C)NC(=O)[C@H](C)[C@H]1CC[C@@H](C[C@@H](C)n2cc(C#CCN3CCOCC3)nn2)O1
inactive: all assays above

CCCCCC#Cc1cn([C@H](C)C[C@@H]2CC[C@H]([C@@H](C)C(=O)N(CC)CC)O2)nn1
inactive: all assays above

Cc1cccc(NC(=O)NCC#Cc2cn([C@H](C)CC3CCC([C@@H](C)C(=O)NC(C)C)O3)nn2)c1 (single isomer, unassigned)
inactive: all assays above

C[C@H](C[C@@H]1CC[C@H]([C@@H](C)C(=O)N2CCCC2)O1)n1cc(C#CCOc2ccc(C(F)(F)F)cc2)nn1
inactive: all assays above

C[C@H](C[C@@H]1CC[C@H]([C@@H](C)C(=O)N2CCCC2)O1)n1cc(C#CCOc2ccccc2)nn1
inactive: all assays above

C[C@H](C[C@@H]1CC[C@H]([C@@H](C)C(=O)N2CCCC2)O1)n1cc(C#CCOc2ccc(Br)cc2)nn1
inactive: all assays above

CC(C)NC(=O)[C@H](C)[C@H]1CC[C@@H](C[C@@H](C)n2cc(C#CC3=CCCCC3)nn2)O1
inactive: all assays above

CCCNC(=O)NCC#Cc1cn([C@H](C)CC2CCC([C@@H](C)C(=O)N(C)Cc3ccccc3)O2)nn1 (single isomer, unassigned)
inactive: all assays above

COCC#Cc1cn([C@H](C)C[C@@H]2CC[C@H]([C@@H](C)C(=O)N3CCCC3)O2)nn1
inactive: all assays above

C[C@H](C[C@@H]1CC[C@H]([C@@H](C)C(=O)N(C)Cc2ccccc2)O1)n1cc(C#Cc2ccc(-c3ccccc3)cc2)nn1
inactive: all assays above

C[C@H](C[C@@H]1CC[C@H]([C@@H](C)C(=O)N2CCCC2)O1)n1cc(C#Cc2ccccc2)nn1
not listed: Saccharomyces cerevisiae
inactive: all other assays above

CCOC(=O)C#Cc1cn([C@H](C)CC2CCC([C@@H](C)C(=O)N(C)Cc3ccccc3)O2)nn1 (single isomer, unassigned)
inactive: all assays above

From ChEMBL document CHEMBL1155099, “Natural products in parallel synthesis: triazole libraries of nonactic acid” (2008)
